Laboratory results from ChEMBL document CHEMBL1139577, “Discovery of 3-OH-3-methylpipecolic hydroxamates: potent orally active inhibitors of aggrecanase and MMP-13” (Bioorg Med Chem Lett, 2005).

Columns and labels:
[1] = Inhibitory concentration against MMP-13
[2] = molecular target: T1, Interstitial collagenase (Homo sapiens, UniProt P03956); experiment: Inhibitory concentration against MMP-1
T1 sequence (P03956 whole entry): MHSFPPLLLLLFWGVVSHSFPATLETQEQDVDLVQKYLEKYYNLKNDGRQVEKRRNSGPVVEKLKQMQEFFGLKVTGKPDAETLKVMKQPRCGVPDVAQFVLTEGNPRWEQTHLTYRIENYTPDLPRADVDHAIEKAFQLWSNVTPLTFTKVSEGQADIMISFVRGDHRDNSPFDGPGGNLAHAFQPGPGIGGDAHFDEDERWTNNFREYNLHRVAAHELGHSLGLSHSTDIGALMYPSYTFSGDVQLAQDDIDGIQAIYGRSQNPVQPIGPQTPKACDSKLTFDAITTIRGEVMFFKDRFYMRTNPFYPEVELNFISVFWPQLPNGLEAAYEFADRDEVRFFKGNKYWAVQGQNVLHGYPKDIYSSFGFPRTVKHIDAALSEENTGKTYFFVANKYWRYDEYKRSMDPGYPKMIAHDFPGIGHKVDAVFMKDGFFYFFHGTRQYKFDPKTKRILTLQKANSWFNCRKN

[3] = Inhibitory concentration against aggrecanase from porcine chondrocytes using [35S]-sulfate (5 mCi/ml) as radioligand and adding IL-1alpha (5 ng/ml) incubated for 10h; parameters: species or system Sus scrofa
In short: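 Cell-based assay in porcine chondrocytes. Glycosaminoglycan chains were labelled by including [³⁵S]sulfate (5 mCi/ml) in the culture medium, and unincorporated label was washed out before aggrecan degradation was assessed.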

[4] = molecular target: T2, A disintegrin and metalloproteinase with thrombospondin motifs 4 (Homo sapiens) (UniProt O75173); experiment: Inhibitory concentration at 500 nM against aggrecanase from porcine chondrocytes using [35S]-sulfate (5 mCi/ml) as radioligand and adding IL-1alpha (5 ng/ml) incubated for 10h; details: Sus scrofa, target entry is the homologue from another species
T2 sequence (whole entry): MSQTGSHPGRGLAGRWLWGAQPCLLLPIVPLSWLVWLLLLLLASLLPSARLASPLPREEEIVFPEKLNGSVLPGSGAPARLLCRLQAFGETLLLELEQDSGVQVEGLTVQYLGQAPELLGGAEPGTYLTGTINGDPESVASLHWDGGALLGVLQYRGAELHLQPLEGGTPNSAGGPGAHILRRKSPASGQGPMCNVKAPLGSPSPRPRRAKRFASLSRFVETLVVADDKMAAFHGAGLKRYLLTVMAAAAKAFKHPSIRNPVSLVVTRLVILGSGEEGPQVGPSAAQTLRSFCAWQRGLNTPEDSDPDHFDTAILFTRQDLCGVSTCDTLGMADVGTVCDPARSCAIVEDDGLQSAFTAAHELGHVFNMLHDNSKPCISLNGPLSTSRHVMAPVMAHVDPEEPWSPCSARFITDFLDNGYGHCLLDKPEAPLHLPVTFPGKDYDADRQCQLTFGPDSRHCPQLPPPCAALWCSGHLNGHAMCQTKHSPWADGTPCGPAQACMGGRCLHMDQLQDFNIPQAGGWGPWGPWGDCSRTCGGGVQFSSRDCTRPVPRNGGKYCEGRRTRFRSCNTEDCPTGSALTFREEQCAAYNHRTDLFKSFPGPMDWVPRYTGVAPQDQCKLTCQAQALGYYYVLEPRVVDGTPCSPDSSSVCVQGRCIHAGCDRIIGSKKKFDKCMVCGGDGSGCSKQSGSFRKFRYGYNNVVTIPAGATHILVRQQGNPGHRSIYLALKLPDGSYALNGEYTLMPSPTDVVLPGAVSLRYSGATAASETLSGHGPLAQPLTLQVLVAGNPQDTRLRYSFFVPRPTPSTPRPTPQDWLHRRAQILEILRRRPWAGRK

[5] = molecular target: Disintegrin and metalloproteinase domain-containing protein 17 (Rattus norvegicus, UniProt Q9Z1K9); experiment: Inhibitory concentration against rat TACE
[6] = Clearance in rat; assay type: ADME, organism-based; details: plasma, read-out: Clp
In short: (§1)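 Male Sprague–Dawley rats with jugular vein catheters got an iv bolus of 5 mg/kg in glycerol formal. Jugular blood was drawn at 5, 15 and 30 min and at 1, 2, 4, 6, 8 and 24 h. Plasma was diluted with an equal volume of water, extracted with MTBE and assayed by LC–MS/MS. Parameters were derived by non-compartmental analysis.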

[7] = Half life in dog; assay type: ADME, Canis lupus familiaris; details: in vivo
[8] = Half life in rat; assay type: ADME; details: in vivo; in short: as §1
[9] = Clearance in dog; assay type: ADME, organism-based, Canis lupus familiaris; details: plasma, read-out: Clp
[10] = molecular target: Neutrophil collagenase (Homo sapiens, UniProt P22894); experiment: Inhibitory concentration against MMP-8
[11] = tested on: Cricetinae gen. sp.; experiment: Potent inhibition of IL-1 induced aggrecan degradation in hamster; assay type: functional, Cricetulus griseus
[12] = organism: Bos taurus; experiment: Inhibition of IL-1 induced aggrecan degradation in bovine nasal cartilage explants; assay type: functional
In short: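 Bovine nasal cartilage plugs (4 mm diameter and length) were cultured in serum-free DMEM with IL-1α plus inhibitor. After 48 h, samples were analysed for GAG content by the DMMB assay.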

[13] = molecular target: 72 kDa type IV collagenase (Homo sapiens, UniProt P08253); experiment: Inhibitory concentration against MMP-2
[14] = molecular target: Matrix metalloproteinase-14 (Homo sapiens, UniProt P50281); experiment: Inhibitory concentration against MMP-14
[15] = tested on: Cell line; experiment: Inhibition of IL-1 induced aggrecan degradation in human osteoarthritic cartilage; assay type: functional, cell-based; details: Cartilage tissue
In short: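 Articular cartilage came from total knee replacement and was cut into 1 × 2 mm pieces. These were cultured in DMEM with 0.5% fetal bovine serum and stimulated with IL-1α (50 ng/ml) plus oncostatin M (50 ng/ml). After 48 h, released GAG in the medium was measured by DMMB; n = 2.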

[16] = tested on: Cricetinae gen. sp.; experiment: Potent inhibition of MMP-13 induced collagen degradation in hamster knee joints; assay type: functional, Cricetulus griseus; details: Knee joint
[17] = organism: Bos taurus; experiment: Inhibition of IL-1 induced collagen degradation in bovine nasal cartilage explants; assay type: functional
[18] = molecular target: Matrix metalloproteinase-9 (Homo sapiens, UniProt P14780); experiment: Inhibitory concentration against MMP-9
[19] = molecular target: Stromelysin-1 (Homo sapiens, UniProt P08254); experiment: Inhibitory concentration against MMP-3
Chain of Stromelysin-1 (P08254 whole entry): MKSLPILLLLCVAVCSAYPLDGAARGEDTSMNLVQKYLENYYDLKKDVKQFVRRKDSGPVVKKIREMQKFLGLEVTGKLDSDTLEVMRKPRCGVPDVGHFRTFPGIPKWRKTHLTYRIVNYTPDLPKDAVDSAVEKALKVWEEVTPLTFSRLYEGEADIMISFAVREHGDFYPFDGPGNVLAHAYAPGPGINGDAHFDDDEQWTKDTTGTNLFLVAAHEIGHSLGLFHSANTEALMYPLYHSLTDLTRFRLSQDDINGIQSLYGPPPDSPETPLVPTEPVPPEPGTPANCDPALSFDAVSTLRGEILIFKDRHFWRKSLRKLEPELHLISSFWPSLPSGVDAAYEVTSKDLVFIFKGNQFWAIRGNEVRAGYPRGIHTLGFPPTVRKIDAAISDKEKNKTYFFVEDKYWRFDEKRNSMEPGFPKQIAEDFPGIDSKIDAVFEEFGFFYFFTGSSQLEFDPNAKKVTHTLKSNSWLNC

Chain of Disintegrin and metalloproteinase domain-containing protein 17 (Q9Z1K9 whole entry, the tested form may be a part): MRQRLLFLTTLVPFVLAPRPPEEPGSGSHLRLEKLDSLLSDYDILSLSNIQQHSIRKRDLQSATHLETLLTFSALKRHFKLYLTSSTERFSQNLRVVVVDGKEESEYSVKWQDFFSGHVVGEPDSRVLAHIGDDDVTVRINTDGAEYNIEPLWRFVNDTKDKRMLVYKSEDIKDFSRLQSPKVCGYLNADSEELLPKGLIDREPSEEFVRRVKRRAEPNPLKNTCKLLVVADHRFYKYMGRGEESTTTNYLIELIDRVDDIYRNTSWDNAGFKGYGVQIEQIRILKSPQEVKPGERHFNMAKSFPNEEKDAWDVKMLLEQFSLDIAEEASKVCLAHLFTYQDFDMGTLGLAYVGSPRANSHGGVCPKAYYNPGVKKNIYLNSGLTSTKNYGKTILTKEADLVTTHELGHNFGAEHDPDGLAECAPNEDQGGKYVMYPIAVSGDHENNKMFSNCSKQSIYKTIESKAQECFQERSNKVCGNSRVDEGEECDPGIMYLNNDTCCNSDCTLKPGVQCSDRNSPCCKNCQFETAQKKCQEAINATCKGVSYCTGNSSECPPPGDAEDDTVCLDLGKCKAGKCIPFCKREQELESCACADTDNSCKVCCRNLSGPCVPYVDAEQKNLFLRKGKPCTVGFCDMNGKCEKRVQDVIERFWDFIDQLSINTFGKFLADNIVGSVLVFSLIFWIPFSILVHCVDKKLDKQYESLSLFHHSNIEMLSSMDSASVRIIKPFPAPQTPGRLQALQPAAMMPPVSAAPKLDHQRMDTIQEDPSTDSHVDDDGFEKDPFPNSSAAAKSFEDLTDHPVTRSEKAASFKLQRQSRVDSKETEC
Chain of 72 kDa type IV collagenase (P08253 whole entry): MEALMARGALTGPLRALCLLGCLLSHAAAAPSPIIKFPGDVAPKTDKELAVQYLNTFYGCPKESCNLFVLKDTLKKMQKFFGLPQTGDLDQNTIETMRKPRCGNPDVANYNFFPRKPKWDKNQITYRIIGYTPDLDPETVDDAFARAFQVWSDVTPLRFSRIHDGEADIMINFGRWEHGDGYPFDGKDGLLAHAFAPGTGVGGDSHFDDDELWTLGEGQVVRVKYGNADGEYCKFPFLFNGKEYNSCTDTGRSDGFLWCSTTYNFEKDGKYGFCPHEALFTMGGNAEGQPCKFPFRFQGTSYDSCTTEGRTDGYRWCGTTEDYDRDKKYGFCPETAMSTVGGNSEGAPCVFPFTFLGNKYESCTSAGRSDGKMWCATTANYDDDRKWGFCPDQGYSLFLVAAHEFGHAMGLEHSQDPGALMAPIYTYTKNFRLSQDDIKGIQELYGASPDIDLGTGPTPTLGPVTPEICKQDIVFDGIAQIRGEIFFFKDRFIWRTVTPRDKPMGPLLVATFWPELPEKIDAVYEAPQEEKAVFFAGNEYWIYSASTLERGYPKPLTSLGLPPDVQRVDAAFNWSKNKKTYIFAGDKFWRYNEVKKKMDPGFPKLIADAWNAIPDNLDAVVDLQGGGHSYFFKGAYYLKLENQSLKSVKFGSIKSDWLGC
Chain of Neutrophil collagenase (P22894 whole entry): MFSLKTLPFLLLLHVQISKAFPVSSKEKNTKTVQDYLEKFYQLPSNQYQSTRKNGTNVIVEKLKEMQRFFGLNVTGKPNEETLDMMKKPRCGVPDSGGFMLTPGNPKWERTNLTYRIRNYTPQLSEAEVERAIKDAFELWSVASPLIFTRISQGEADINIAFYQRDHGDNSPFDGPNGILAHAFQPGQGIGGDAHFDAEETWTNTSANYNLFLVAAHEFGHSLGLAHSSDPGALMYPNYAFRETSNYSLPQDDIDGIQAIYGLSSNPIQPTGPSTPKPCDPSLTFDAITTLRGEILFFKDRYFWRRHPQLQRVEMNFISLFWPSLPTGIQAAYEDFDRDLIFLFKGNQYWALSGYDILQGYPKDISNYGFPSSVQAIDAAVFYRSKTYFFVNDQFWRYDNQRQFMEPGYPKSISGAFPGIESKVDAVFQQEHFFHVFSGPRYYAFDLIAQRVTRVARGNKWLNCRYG
Chain of Matrix metalloproteinase-9 (P14780 whole entry): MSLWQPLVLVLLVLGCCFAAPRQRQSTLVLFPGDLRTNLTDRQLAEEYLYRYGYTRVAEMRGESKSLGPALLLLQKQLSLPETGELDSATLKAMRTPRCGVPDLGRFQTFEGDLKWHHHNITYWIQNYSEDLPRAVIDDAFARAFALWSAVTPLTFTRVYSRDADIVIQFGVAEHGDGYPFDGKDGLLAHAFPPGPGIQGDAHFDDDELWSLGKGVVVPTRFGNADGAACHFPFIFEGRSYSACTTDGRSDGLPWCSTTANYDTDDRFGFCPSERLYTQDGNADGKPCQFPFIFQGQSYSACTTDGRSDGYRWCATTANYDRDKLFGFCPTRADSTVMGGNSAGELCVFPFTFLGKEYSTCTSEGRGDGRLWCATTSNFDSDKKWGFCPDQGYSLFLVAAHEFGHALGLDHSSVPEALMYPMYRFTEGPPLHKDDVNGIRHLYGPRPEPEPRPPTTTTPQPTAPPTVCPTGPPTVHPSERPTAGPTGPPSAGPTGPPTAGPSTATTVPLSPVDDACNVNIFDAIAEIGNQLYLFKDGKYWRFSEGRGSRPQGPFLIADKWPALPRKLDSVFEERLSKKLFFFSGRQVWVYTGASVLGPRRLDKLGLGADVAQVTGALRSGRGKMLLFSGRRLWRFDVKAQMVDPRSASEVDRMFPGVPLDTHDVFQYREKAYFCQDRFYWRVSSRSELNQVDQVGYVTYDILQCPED

Compound	IC50 [1]	IC50 [2]	IC50 [3]	IC50 [5]	also measured
C[C@@]1(O)CCCN(S(=O)(=O)c2ccc(OCc3cccc4cccnc34)cc2)[C@H]1C(=O)NO	4.1 nM	120 nM	19 nM		
C[C@@]1(O)CCCN(S(=O)(=O)c2ccc(OCc3cnccn3)cc2)[C@H]1C(=O)NO	7.4 nM	1600 nM			inhibition [4]: 8%
CCCC[C@]1(O)CCCN(S(=O)(=O)c2ccc(OCc3ccc(F)cc3)cc2)[C@H]1C(=O)NO	4.9 nM	2900 nM	2000 nM	23 nM	
CC[C@@]1(O)CCCN(S(=O)(=O)c2ccc(OCc3ccc(F)cc3)cc2)[C@H]1C(=O)NO	1.6 nM	500 nM	500 nM	18 nM	
CC[C@]1(O)CCCN(S(=O)(=O)c2ccc(OCc3ccc(F)cc3)cc2)[C@H]1C(=O)NO	3.6 nM	1100 nM	490 nM	1.7 nM	
C[C@@]1(O)CCCN(S(=O)(=O)c2ccc(OCc3ccnc(Cl)c3)cc2)[C@H]1C(=O)NO	0.43 nM	520 nM	15 nM		
Cc1ccc(F)cc1COc1ccc(S(=O)(=O)N2CCC[C@@](C)(O)[C@@H]2C(=O)NO)cc1	2.5 nM		15 nM		
C[C@@]1(O)CCCN(S(=O)(=O)c2ccc(OCc3ccc(Cl)cc3F)cc2)[C@H]1C(=O)NO	0.87 nM	120 nM	7.9 nM		
C[C@]1(O)CCCN(S(=O)(=O)c2ccc(OCc3ccc(F)cc3)cc2)[C@H]1C(=O)NO	6.5 nM	1100 nM	> 1000 nM	11 nM	
C[C@@]1(O)CCCN(S(=O)(=O)c2ccc(OCc3ccccc3F)cc2)[C@H]1C(=O)NO	0.49 nM	180 nM	14 nM		
C[C@@]1(O)CCCN(S(=O)(=O)c2ccc(OCc3ccccc3Cl)cc2)[C@H]1C(=O)NO	1 nM		3.7 nM		
CC1(C)C[C@@H](O)CN(S(=O)(=O)c2ccc(OCc3ccc(Cl)cc3Cl)cc2)[C@H]1C(=O)NO					clearance [6]: 44 mL/min/kg; half-life [7]: 2 h; half-life [8]: 2 h; clearance [9]: 25 mL/min/kg
C[C@@]1(O)CCCN(S(=O)(=O)c2ccc(OCc3ccccc3C#N)cc2)[C@H]1C(=O)NO	9.7 nM	2700 nM			inhibition [4]: 55%
C[C@@]1(O)CCCN(S(=O)(=O)c2ccc(OCc3ccc(F)cc3)cc2)[C@H]1C(=O)NO (stereo in doubt; 17)		420 nM		14 nM	
Cc1ncccc1COc1ccc(S(=O)(=O)N2CCC[C@@](C)(O)[C@@H]2C(=O)NO)cc1	1.5 nM	1600 nM	51 nM		
C[C@@]1(O)CCCN(S(=O)(=O)c2ccc(OCc3cccc(Cl)c3)cc2)[C@H]1C(=O)NO	2.5 nM	860 nM	78 nM		
COc1ccccc1COc1ccc(S(=O)(=O)N2CCC[C@@](C)(O)[C@@H]2C(=O)NO)cc1	18 nM	2600 nM			inhibition [4]: 73%
C[C@@]1(O)CCCN(S(=O)(=O)c2ccc(OCc3ccc(F)cc3Cl)cc2)[C@H]1C(=O)NO	0.9 nM	310 nM	1.5 nM		clearance [6]: 13 mL/min/kg; IC50 [10]: 1 nM; ED50 [11]: 4.6 mg/kg; IC50 [12]: 10.3 nM; IC50 [13]: 4 nM; IC50 [14]: 83 nM; half-life [7]: 4.6 h; IC50 [15]: 6 nM; ED50 [16]: 13 mg/kg; IC50 [17]: 100 nM; half-life [8]: 2 h; IC50 [18]: 11 nM; clearance [9]: 11 mL/min/kg; IC50 [19]: 5 nM
Cc1c(F)cccc1COc1ccc(S(=O)(=O)N2CCC[C@@](C)(O)[C@@H]2C(=O)NO)cc1	3.2 nM	1300 nM	11 nM	10 nM	
C[C@@]1(O)CCCN(S(=O)(=O)c2ccc(OCc3ccncc3)cc2)[C@H]1C(=O)NO	2 nM	190 nM			inhibition [4]: 8.1%
C[C@@]1(O)CCCN(S(=O)(=O)c2ccc(OCc3ccc(F)cc3)cc2)[C@H]1C(=O)NO (stereo in doubt; 11)	3.7 nM	420 nM	120 nM	14 nM	
C[C@@]1(O)CCCN(S(=O)(=O)c2ccc(OCc3cccc(F)c3)cc2)[C@H]1C(=O)NO	1.5 nM	340 nM	85 nM		
Cc1ccccc1COc1ccc(S(=O)(=O)N2CCC[C@@](C)(O)[C@@H]2C(=O)NO)cc1	0.65 nM	310 nM	6.9 nM		
C[C@@]1(O)CCCN(S(=O)(=O)c2ccc(OCc3cccc4ccncc34)cc2)[C@H]1C(=O)NO	18 nM	7800 nM	17 nM		
Cc1cc(F)ccc1COc1ccc(S(=O)(=O)N2CCC[C@@](C)(O)[C@@H]2C(=O)NO)cc1	2.9 nM		4.7 nM	15 nM	
